Compound activity as filed in PubChem BioAssay.
KCNQ1 act: potentiators or activators of human KCNQ1 potassium channel; P51787; B-score at 10 µM; 0.35% of 310,000 active; CHO-K1 KCNQ1, thallium flux FluxOR fluorescence; active compounds read high;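 active = fluorescence ratio B-score, a plate-corrected score, at least three library SD, with initial intensity B-score within 5 SD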
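Schedule – 37 °C overnight plating, 90-min dark dye load, 20-min compound pretreatment · System – stable KCNQ1 CHO-K1 line · Probe or stimulus – thallium- and potassium-containing depolarizing buffer · Measured by – kinetic FluxOR fluorescence, 10 s baseline plus 110 s post-stimulus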
hERG rescue: hERG (human) protection from proarrhythmic block | Q12809 | CHO-hERG, FluxOR thallium flux, dofetilide IC70 present | activation (rescue from dofetilide block), less the hit threshold, % at 10 µM | 0.51% of 310,000 active | AID 1511;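 active = activation above the mean of controls blocked by dofetilide plus 5 SD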;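 also: thallium influx through hERG after potassium depolarization seen as dye fluorescence rise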
KCNK3 block: human KCNK3 channel inhibition, primary screen; O14649; B-score at 10 µM; 0.84% of 340,000 active; CHO-KCNK3 thallium flux, FluxOR fluorescence; active compounds read low;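 active = B-score under library mean minus 4 SD, starting fluorescence ratio at most library mean plus 5 SD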;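 also: more negative B-score means stronger inhibition of thallium flux through KCNK3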
Target sequence (O14649 whole entry, looked up): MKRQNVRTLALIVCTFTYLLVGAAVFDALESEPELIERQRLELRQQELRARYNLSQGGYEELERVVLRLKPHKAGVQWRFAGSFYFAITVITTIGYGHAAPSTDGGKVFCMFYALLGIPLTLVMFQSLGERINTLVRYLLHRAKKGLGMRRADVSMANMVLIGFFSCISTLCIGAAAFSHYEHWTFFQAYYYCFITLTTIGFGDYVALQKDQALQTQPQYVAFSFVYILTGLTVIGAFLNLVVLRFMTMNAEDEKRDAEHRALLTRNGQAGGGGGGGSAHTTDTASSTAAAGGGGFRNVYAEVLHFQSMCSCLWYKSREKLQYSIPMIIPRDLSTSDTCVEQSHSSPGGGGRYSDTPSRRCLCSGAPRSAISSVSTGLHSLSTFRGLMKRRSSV
KCNK9 inh: human KCNK9 channel inhibition. HEK293 KCNK9, FluxOR thallium flux fluorescence; active compounds read low. AID 488922. B-score at 10 µM. Q9NPC2. 1.2% of 310,000 active;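 active = ratio B-score over 3 SD below the library mean, with starting fluorescence within 5 SD of its mean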;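 also: negative B-score means less thallium flux so channel inhibition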
Kir21 block: blocks the mouse Kir2.1 inward-rectifier potassium channel. P35561. HEK293-Kir2.1, FluxOR thallium flux fluorescence; active compounds read low. B-score at 10 µM. 0.85% of 310,000 active;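 active = fluorescence ratio B-score at or below minus 3 SD of library scores, with starting-brightness B-score within 2 SD, cut at about -4.2 in these data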;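 also: channel flux triggered by added potassium and thallium sulfate stimulus; B-score of peak minus minimum fluorescence over baseline after thallium stimulus; more negative B-score means stronger Kir2.1 block with less thallium influx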
Target sequence (P35561 whole entry, looked up): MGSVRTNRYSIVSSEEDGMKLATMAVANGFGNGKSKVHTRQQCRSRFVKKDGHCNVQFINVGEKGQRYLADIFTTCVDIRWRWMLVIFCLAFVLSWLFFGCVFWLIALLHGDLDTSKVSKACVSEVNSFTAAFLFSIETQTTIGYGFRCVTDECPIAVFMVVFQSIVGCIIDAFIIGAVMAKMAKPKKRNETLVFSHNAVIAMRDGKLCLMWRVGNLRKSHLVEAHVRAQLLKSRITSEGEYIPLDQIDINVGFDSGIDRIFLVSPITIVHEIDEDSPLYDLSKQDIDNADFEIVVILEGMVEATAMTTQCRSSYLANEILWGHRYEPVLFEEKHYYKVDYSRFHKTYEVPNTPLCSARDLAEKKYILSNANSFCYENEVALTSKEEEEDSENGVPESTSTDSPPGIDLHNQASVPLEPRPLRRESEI
KCNQ1 inh: human KCNQ1 channel inhibition; P51787; CHO-K1 KCNQ1, FluxOR thallium flux fluorescence; active compounds read high; 1.3% of 310,000 active; B-score at 10 µM;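 active = compounds whose thallium flux B-score, printed positive for inhibition, exceeds three library SD while starting fluorescence stays within three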;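 also: channel opened by potassium depolarization with thallium stimulus after 20 min compound exposure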
KCNK9 block conf: confirmation of human KCNK9 potassium channel inhibitors | shares compounds with KCNK9 inh | HEK293 KCNK9 cells, FluxOR thallium flux fluorescence | 43% of 4,900 active | inhibition, % at 10 µM | AID 492992;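 active = thallium signal inhibited by more than 5 SD of the compound-free buffer control wells, on both duplicate plates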
Kir21 sel: selectivity of KCNK9 modulators against mouse Kir2.1; shares compounds with KCNK9 inh; Kir2.1 cells, FluxOR thallium flux fluorescence; inhibition, % at 10 µM; 4% of 4,900 active; AID 492993;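 active = thallium signal drop more than 5 SD beyond the mean of the no-compound control wells, seen in both duplicate plates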;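 also: signal is fluorescence rise after thallium addition divided by baseline fluorescence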
KCNK9 uninduced: second counter-screen for KCNK9 modulators: effect in non-induced cells. 40% of 4,900 active. non-induced KCNK9-HEK293, FluxOR thallium flux. shares compounds with KCNK9 inh. inhibition, % at 10 µM;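 active = thallium signal drop beyond 5 SD of the untreated control mean, on both duplicate plates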
Hits are given with their value; 0 = inactive; - = no result shown. Only some compounds are listed: those with a hit (about 3.7% of all), similar ones and a draw of the others.

SMILES | KCNQ1 act | hERG rescue | KCNK3 block | KCNK9 inh | Kir21 block | KCNQ1 inh | KCNK9 block conf | Kir21 sel | KCNK9 uninduced
O=C1CC2(CCCCC2)Oc2ccc(F)cc21 | 0 | 0 | 0 | 0 | 0 | 0 | - | - | -
O=C(CN1CCN(c2ccccc2)CC1)Nc1ccc2c(c1)CCC2 | 0 | 0 | 0 | 0 | 0 | 0 | 0 | 0 | 0
CCOC(=O)Nc1ccc2c(c1)N(C(=O)CCN(CC)CC)c1ccccc1S2=O (centres undefined) | 0 | 0 | 0 | 0 | 0 | 0 | - | - | -
CCC(NC(=O)CSc1nnnn1C1CC1)c1ccc(Br)cc1 (centres undefined) | - | - | 0 | - | - | - | - | - | -
O=C(NCC(c1ccco1)N1CCc2ccccc21)C(=O)Nc1ccc(F)cc1F (centres undefined) | 0 | 0 | 0 | -14 | 0 | 0 | 32% | 0 | 27%
COc1c(C)cc(C(=O)C2CCCN(C(=O)c3cccc(F)c3)C2)cc1C (centres undefined) | 0 | 0 | 0 | 0 | 0 | 0 | 0 | 0 | 0
Cc1ccc(O)c(O)c1 | 0 | 0 | - | 0 | 0 | 0 | - | - | -
O=C(Nc1cccc(NC(=O)c2cccnc2)c1)c1cccnc1 | 0 | 0 | 0 | 0 | 0 | 0 | - | - | -
Cc1ccc(-n2ncc3c2CC(C)(C)CC3NC(=O)CCc2c(C)noc2C)cc1 (centres undefined) | 0 | 0 | 0 | 0 | 0 | 0 | - | - | -
COc1ccc(-c2csc(NC(=O)C3=COCCO3)n2)cc1OC | - | - | 0 | - | - | - | - | - | -
CCCN(CCC)S(=O)(=O)c1ccc(C(=O)N2CCCc3ccccc32)cc1 | 0 | 0 | 0 | 0 | 0 | 0 | 0 | 0 | 0
COc1ccc(S(=O)(=O)Nc2cc(C)cc(C)n2)c2ccccc12 | 0 | 0 | 0 | 0 | 0 | 0 | - | - | -
CCOc1cc(C(=O)N2CCN(C/C=C/c3ccccc3)CC2)cc(OCC)c1OCC | 0 | 0 | 0 | 0 | 0 | 0 | 0 | 0 | 0
COc1ccccc1C(C)NC(=O)c1ccc(NC(=O)CC2SC(N3CCCC3)=NC2=O)cc1 (centres undefined) | - | - | 0 | - | - | - | - | - | -
CN(C)CCn1nnc2c(=O)oc3ccccc3c21 | 0 | 0 | 0 | 0 | 0 | 0 | - | - | -
CC(C)C[C@H](NC(=O)c1nc[nH]c1C(=O)NCc1ccc(CNC(=O)OC(C)(C)C)cc1)C(=O)OC(C)(C)C | 0 | 0 | 0 | -8.8 | 0 | 0 | 32% | 0 | 29%
CCc1ccccc1NC(=O)c1ccc(-n2c(C)ccc2C)cc1 | 0 | 0 | 0 | -8.5 | 0 | 0 | 32% | 0 | 0
Cc1ccc(S(=O)(=O)CCC(=O)OCC(=O)NCC(=O)Nc2c(C)cc(C)cc2C)cc1 | 0 | 0 | 0 | 0 | 0 | 0 | - | - | -
Cc1ccccc1C1CCCN(Cc2nc(C3CC3)no2)C1 (centres undefined) | 0 | 0 | 0 | 0 | 0 | 0 | 0 | 0 | 0
Cc1ccc(NC(=O)c2cc(S(=O)(=O)N3CCC4(CC3)OCCO4)ccc2F)cc1 | 0 | 0 | 0 | 0 | 0 | 0 | - | - | -
CC(C)C(CCN1C(=O)c2ccccc2C1=O)c1ccco1 (centres undefined) | 0 | 0 | 0 | 0 | 0 | 0 | - | - | -
Cc1ccc(CC(=O)Nc2ccccc2-c2ccccc2)cc1C | 0 | 0 | 0 | 0 | 0 | 0 | - | - | -
CC1=NN(c2ccc(Cl)cc2)C(=O)C1C(c1cccc(O)c1)c1c(C)[nH]n(-c2ccc(Cl)cc2)c1=O (centres undefined) | 0 | 0 | 0 | 0 | 0 | 0 | 0 | 0 | 0
O=C(NCCc1ccccc1)C1CC(=O)N(C2CCCCC2)C1 (centres undefined) | 0 | 0 | 0 | 0 | 0 | 0 | - | - | -
O=C(CCNC(=O)c1ccccc1Cl)Nc1nc(-c2ccc3ccccc3c2)cs1 | 0 | 0 | 0 | -8.2 | 0 | 0 | 42% | 0 | 0
SMILES | KCNQ1 act | hERG rescue | KCNK3 block | KCNK9 inh | Kir21 block | KCNQ1 inh | KCNK9 block conf | Kir21 sel | KCNK9 uninduced
CCOc1ccccc1OCCOCCOc1ccccc1[N+](=O)[O-] | 0 | 0 | 0 | 0 | 0 | 0 | 0 | 0 | 0
CCOC(=O)/C=C1/SCC(=O)N1CC(=O)Nc1cccc(F)c1 | - | - | 0 | - | - | - | - | - | -
Cc1ccc(NC(=O)CCCn2nc(C)c3c(C)n(-c4ccccc4)nc3c2=O)c(Cl)c1 | 0 | 0 | 0 | 0 | 0 | 0 | - | - | -
CCOc1cc(CNCCSc2nnnn2C)cc(Br)c1OCc1ccccc1 | 0 | 0 | 0 | 0 | 0 | 0 | - | - | -
COc1ccc(C(=O)Nc2cccc(NC(=O)c3ccc(OC)c(OC)c3)n2)cc1OC | 0 | 0 | 0 | 0 | 0 | 0 | - | - | -
CCC(C)C(=O)Nc1nc(C)c(-c2csc(Nc3cc(OC)ccc3OC)n2)s1 (centres undefined) | 0 | 0 | 0 | -10.9 | 0 | 0 | 40.5% | 0 | 27.0%
Cc1ccc(CNC(=O)c2ccc(CNS(=O)(=O)c3ccc4c(c3)C(C)(C)C(=O)N4C)cc2)o1 | 0 | 0 | 0 | 0 | 0 | 0 | 0 | 0 | 0
CC(C)NC(=O)CN1CCC(O)(c2ccccc2)CC1 | 0 | 0 | 0 | 0 | 0 | 0 | - | - | -
CN(C)S(=O)(=O)c1ccc(N2CCCC2)c(C(=O)NC2CCCCC2)c1 | 0 | 0 | 0 | 0 | 0 | 0 | 0 | 0 | 0
O=C(c1ccc(COc2ccc3c(c2)CCC3)o1)N1CCN(c2ccccc2)CC1 | 0 | 0 | 0 | 0 | 0 | 0 | - | - | -
CCOC(=O)C1CCN(Cc2cc(Cl)c3ccccc3c2O)CC1 | 0 | 0 | 0 | 0 | 0 | 0 | 0 | 0 | 0
C/C(=N\NC(=O)c1nn(C)c(C)c1Br)c1ccc(NC(=O)C2CCCC2)cc1 | 0 | 0 | 0 | -12 | 0 | 0 | 68% | 0 | 0
COc1ccc(/C=N/NC(=S)SC)cc1OC | 0 | 0 | 0 | 0 | 0 | 0 | - | - | -
CC1CCCCN1C(=O)CSc1nc2cc3c(cc2c(=O)n1Cc1ccc2c(c1)OCO2)OCO3 (centres undefined) | 0 | 0 | 0 | 0 | 0 | 0 | 0 | 0 | 24%
O=C(O)C1CCCN1S(=O)(=O)c1ccc(F)cc1 (centres undefined) | 0 | 0 | 0 | 0 | 0 | 0 | - | - | -
O=C(c1ccccc1)N1CCN(c2ncnc3sc4c(c23)CCC4)CC1 | 0 | 0 | 0 | 0 | 0 | 0 | - | - | -
O=C(Nc1ccc(Cl)c(Cl)c1)C1C2C=CC3(O2)C1C(=O)N(CCN1CCCCC1)C3C(=O)NC1CCCCC1 (centres undefined) | 0 | 0 | 0 | 0 | 0 | 0 | - | - | -
CCC(Oc1ccccc1)C(=O)N(C)CC(=O)N(CC(C)C)c1c(N)n(CC(C)C)c(=O)[nH]c1=O (centres undefined) | 0 | 0 | 0 | 0 | 0 | 0 | - | - | -
CN(C)S(=O)(=O)c1ccc(N2CCCC2)c(C(=O)Nc2ccccc2Br)c1 | 0 | 0 | 0 | 0 | 0 | 0 | 0 | 0 | 0
Cc1cccc(N2CCN(C(=O)NCc3ccc(F)cc3)CC2)c1C | 0 | 0 | 0 | 0 | 0 | 0 | - | - | -
C=CCN1C=C/C(=C\C=C(C#N)C#N)c2ccccc21 | 0 | 0 | 0 | 0 | 0 | 0 | - | - | -
COc1ccc(OC)c(S(=O)(=O)n2ccnc2C(C)C)c1 | 0 | 0 | 0 | 0 | 0 | 0 | - | - | -
